This note sets out measurements from PMC4200025 (International Journal of Nanomedicine, 2014).

Assay type in all cases: in vivo
Data set [1] is described as follows: Organ dye content 24 hours after IV injection. As to conditions: mice. In a few lines: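 ND4 Swiss Webster mice (25–30 g, n=3 per group) were anaesthetised with IP pentobarbital (40 mg/kg). They received 0.24 mg/kg dye (conjugate dosed by dye content) via the tail vein. At 24 h, organs were dissected, minced, homogenised and extracted in DMSO for 4 h, then centrifuged at 9,000 rpm for 15 min. Supernatant fluorescence was read against a DMSO calibration curve (785 nm excitation) and normalised to organ mass.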

A short description of data set [2]: Plasma dye concentration after IV injection. The following applies: mice, 24 hours after IV injection.
Data set [3] can be described thus: Two-compartment pharmacokinetic analysis of plasma data. The following applies: ND4 Swiss Webster, mouse, iv, 0.24 mg/kg, distribution half-life, mice, IV 0.24 mg/kg dye, two-compartment model.

In the case of `CC1(C)C(/C=C/C=C/C=C/C=C2\N(CCCCS(=O)(=O)O)c3ccc4ccccc4c3C2(C)C)=[N+](CCCCS(=O)(=O)[O-])c2ccc3ccccc3c21` [ICG, indocyanine green], in data set [1], the “organ dye content, kidneys” value is “at background level” and the “organ dye content, lungs” value is listed as “at background level”. For the same compound, in data set [2], the “overall recovered percentage of injected dose (plasma plus organs)” value stood at 2.6% and the “recovered percentage of injected dose in plasma” value stood at 0.8%. In data set [3], the half-life (in general, the time in which the quantity being followed falls by half) was around 3.06 min.
